According to ChEMBL document CHEMBL1165965, “Synthesis and structure-activity relationships of 1,2,3,4-tetrahydropyrido[2,3-b]pyrazines as potent and selective inhibitors of the anaplastic lymphoma kinase” (Bioorg Med Chem, 2010):

Columns and labels:
[1] = target: Insulin receptor-related protein (Homo sapiens) (UniProt P14616); experiment: Inhibition of INSRR at 1 uM
Method in brief: (§1)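 Single-concentration screen on the Ambit KINOMEscan platform, run against a panel of 250–400 kinases. Per-kinase inhibition was also summarized as S(90), the fraction of kinases inhibited by more than 90%.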

[2] = target: T1, Tyrosine-protein kinase JAK3 (Homo sapiens) (UniProt P52333); experiment: Inhibition of JAK3 JH1 catalytic domain at 1 uM; method in brief: as §1
T1 sequence (whole entry): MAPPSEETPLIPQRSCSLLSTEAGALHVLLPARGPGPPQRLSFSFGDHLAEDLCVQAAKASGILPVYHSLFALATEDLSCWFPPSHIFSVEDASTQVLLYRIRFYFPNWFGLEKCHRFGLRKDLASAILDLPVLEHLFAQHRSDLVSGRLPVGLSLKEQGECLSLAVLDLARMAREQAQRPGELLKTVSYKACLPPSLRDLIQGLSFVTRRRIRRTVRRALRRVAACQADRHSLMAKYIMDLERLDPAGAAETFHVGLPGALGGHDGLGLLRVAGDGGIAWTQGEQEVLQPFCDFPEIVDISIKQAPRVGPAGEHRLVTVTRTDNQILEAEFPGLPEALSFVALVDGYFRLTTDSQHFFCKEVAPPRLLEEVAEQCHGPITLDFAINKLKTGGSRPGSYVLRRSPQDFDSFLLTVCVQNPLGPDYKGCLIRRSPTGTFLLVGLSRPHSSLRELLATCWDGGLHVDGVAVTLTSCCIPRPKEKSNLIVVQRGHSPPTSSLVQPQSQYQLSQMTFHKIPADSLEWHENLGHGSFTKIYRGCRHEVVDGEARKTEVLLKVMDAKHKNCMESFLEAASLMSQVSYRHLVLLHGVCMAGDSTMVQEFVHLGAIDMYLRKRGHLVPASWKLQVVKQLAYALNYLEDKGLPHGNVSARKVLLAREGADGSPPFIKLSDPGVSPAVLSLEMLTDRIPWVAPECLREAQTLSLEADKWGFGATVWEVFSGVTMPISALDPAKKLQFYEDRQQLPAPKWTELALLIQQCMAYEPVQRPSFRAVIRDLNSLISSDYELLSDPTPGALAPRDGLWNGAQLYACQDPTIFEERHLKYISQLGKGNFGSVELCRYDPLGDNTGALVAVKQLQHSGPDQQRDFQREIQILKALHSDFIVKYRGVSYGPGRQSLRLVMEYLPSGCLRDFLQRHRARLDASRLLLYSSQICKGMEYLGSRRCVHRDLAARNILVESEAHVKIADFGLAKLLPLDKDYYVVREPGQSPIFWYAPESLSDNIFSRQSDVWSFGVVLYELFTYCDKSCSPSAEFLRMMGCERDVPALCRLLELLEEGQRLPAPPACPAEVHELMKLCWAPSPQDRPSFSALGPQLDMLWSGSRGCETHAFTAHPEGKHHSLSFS

[3] = test system: Mast/stem cell growth factor receptor Kit (Homo sapiens), P10721 [D816V]; experiment: Inhibition of KIT D816V mutant at 1 uM; method in brief: as §1
Chain of Mast/stem cell growth factor receptor Kit (Homo sapiens), P10721 [D816V] (P10721 whole entry D816V): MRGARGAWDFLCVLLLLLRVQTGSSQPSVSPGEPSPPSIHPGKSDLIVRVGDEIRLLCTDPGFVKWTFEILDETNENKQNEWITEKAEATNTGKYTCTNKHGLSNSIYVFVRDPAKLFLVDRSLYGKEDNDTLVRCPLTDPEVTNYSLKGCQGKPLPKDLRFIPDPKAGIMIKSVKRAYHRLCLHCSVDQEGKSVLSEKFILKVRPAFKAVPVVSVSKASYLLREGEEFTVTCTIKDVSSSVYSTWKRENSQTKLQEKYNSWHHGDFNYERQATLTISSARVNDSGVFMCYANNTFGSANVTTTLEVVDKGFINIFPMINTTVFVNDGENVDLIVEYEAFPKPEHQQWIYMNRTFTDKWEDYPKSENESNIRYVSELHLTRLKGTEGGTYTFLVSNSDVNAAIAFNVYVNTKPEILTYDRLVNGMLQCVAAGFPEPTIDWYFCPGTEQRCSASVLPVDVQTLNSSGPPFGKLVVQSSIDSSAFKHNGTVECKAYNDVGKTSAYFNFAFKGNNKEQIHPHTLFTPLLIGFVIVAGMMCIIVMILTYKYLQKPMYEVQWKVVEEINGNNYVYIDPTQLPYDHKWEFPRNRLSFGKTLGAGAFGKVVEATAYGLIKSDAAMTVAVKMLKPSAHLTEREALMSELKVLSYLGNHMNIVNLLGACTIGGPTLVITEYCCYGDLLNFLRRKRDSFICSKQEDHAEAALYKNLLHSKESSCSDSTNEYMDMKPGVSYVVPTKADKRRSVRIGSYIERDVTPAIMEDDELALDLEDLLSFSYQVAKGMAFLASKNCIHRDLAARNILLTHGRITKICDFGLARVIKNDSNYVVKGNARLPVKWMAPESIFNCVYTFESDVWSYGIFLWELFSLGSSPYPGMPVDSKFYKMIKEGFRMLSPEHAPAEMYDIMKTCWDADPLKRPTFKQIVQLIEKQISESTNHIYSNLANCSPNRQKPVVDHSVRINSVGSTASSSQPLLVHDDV

[4] = target: T2, Mitogen-activated protein kinase kinase kinase 15 (Homo sapiens) (UniProt Q6ZN16); experiment: Inhibition of MAP3K15 at 1 uM
T2 sequence (whole entry): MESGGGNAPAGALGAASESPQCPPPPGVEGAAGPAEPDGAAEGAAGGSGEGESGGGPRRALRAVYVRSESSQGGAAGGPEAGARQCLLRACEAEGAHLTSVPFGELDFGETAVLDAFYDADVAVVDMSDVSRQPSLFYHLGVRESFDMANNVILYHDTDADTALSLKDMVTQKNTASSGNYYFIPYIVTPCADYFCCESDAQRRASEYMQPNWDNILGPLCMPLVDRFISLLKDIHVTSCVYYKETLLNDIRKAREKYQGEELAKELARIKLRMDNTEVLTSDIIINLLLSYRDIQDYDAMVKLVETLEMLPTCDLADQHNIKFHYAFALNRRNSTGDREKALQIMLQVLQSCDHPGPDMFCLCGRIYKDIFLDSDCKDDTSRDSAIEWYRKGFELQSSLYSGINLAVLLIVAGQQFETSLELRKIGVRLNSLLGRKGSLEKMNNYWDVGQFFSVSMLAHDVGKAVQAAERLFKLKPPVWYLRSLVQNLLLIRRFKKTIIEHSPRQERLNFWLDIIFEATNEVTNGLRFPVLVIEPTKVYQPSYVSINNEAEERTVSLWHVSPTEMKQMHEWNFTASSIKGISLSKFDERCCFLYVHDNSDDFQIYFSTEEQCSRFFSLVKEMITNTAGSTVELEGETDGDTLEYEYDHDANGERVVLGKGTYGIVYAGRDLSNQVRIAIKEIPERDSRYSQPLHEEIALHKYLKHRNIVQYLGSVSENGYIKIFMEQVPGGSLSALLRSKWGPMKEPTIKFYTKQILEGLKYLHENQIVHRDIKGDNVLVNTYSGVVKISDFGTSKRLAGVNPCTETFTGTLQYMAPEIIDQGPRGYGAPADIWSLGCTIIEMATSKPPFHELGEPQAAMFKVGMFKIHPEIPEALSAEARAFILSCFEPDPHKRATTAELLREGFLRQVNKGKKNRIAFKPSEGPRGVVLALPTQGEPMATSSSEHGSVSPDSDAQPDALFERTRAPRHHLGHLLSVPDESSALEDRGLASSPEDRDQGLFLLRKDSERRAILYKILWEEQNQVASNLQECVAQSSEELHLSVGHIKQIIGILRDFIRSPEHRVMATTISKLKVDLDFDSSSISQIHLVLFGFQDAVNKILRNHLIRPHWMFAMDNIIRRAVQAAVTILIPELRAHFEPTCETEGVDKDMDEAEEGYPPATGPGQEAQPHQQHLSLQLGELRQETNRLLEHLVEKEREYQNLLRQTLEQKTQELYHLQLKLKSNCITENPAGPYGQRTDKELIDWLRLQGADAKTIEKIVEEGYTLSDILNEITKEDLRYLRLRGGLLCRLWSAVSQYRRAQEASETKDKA

[5] = target: SRSF protein kinase 1 (Homo sapiens) (UniProt Q96SB4); experiment: Inhibition of SRPK1 at 1 uM
Chain of SRSF protein kinase 1 (Homo sapiens) (Q96SB4 whole entry): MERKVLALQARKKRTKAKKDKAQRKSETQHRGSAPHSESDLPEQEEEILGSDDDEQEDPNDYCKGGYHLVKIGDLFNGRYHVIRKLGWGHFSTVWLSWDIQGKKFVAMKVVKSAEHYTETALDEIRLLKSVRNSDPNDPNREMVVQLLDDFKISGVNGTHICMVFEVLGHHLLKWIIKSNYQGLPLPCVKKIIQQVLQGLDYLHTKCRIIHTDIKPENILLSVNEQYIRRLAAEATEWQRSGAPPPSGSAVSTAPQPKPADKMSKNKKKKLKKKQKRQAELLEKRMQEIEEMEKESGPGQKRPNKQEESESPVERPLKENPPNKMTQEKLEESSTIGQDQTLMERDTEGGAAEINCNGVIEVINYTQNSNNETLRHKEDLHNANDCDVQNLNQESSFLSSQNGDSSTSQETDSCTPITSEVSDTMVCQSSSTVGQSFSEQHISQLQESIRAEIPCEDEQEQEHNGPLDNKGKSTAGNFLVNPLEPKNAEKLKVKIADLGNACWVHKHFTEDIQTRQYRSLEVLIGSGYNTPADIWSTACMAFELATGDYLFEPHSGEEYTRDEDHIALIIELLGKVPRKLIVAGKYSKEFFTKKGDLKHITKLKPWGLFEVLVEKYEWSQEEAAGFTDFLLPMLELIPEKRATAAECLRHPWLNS

[6] = target: STE20/SPS1-related proline-alanine-rich protein kinase (Homo sapiens) (UniProt Q9UEW8); experiment: Inhibition of STK39 at 1 uM
[7] = target: AP2-associated protein kinase 1 (Homo sapiens) (UniProt Q2M2I8); experiment: Inhibition of AAK1 at 1 uM
Chain of AP2-associated protein kinase 1 (Homo sapiens) (Q2M2I8 whole entry, looked up): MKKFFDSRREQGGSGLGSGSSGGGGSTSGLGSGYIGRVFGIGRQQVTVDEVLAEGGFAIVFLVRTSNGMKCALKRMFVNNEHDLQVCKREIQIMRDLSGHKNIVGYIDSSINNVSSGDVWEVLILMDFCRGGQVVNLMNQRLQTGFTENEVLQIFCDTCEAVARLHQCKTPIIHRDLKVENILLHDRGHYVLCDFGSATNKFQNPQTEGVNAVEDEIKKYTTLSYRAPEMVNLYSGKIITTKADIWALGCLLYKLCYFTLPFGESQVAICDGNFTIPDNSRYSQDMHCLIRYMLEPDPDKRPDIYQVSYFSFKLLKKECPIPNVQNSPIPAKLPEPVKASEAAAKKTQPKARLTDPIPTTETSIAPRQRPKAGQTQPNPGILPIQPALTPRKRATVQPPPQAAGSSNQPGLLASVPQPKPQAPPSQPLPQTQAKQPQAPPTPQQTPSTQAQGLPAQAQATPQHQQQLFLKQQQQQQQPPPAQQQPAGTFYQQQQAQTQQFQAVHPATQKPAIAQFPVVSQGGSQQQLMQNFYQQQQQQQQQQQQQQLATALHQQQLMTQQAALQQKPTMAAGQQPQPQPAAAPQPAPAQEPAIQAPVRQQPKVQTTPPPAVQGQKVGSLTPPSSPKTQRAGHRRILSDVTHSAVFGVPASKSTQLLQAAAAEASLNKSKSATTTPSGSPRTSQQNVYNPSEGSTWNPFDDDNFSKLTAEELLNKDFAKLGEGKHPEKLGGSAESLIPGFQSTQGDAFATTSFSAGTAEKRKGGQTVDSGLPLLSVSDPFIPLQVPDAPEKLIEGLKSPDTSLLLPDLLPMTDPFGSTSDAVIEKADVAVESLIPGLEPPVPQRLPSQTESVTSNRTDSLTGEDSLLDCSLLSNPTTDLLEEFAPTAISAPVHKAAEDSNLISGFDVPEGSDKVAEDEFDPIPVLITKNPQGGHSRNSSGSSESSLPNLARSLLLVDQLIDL
Method in brief: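 Ambit KINOMEscan screen at a single concentration across a 250–400 kinase panel, recorded as percent inhibition. Selectivity was expressed as S(90), the fraction of kinases inhibited >90%.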

[8] = test system: Epidermal growth factor receptor (Homo sapiens), P00533 [G719C]; experiment: Inhibition of EGFR G719C mutant at 1 uM; assay type: protein assay
Chain of Epidermal growth factor receptor (Homo sapiens), P00533 [G719C] (P00533 whole entry G719C): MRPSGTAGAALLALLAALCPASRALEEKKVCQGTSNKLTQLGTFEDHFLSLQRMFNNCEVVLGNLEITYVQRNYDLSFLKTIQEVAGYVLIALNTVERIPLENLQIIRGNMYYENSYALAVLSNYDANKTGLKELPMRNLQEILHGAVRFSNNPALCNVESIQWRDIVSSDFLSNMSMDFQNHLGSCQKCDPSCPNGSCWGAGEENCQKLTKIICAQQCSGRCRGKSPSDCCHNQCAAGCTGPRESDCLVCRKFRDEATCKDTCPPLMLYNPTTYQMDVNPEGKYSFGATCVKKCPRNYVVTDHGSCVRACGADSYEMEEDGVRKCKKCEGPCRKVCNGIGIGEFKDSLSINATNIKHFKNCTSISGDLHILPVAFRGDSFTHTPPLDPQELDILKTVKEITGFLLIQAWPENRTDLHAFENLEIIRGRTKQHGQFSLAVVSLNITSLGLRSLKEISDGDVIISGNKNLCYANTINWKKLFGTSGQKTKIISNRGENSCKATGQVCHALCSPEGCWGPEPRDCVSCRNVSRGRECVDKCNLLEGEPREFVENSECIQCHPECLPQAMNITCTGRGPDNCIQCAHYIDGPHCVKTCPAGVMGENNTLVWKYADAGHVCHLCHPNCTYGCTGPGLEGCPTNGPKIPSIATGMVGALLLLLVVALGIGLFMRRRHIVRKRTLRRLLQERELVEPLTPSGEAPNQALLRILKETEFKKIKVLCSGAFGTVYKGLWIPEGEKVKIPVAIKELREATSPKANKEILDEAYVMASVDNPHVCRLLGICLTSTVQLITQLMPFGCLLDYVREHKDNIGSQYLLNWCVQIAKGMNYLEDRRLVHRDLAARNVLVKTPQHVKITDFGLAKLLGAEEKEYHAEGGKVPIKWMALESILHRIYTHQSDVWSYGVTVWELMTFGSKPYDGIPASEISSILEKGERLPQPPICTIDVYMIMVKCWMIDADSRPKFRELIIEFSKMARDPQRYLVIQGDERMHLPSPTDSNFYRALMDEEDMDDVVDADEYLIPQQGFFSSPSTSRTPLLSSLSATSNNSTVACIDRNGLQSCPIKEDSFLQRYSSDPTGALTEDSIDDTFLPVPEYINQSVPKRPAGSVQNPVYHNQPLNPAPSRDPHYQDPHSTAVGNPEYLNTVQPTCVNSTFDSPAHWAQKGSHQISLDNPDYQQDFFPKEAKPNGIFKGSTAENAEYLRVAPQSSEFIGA
Method in brief: (§2)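 Single-concentration screen using Ambit Bioscience KINOMEscan technology across a panel of 250–400 kinases. Per-kinase inhibition from this screen was summarized as S(90), the fraction of kinases inhibited by more than 90%.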

[9] = target: Tyrosine-protein kinase Fer (Homo sapiens) (UniProt P16591); experiment: Inhibition of FER at 1 uM; method in brief: as §2
Chain of Tyrosine-protein kinase Fer (Homo sapiens) (P16591 whole entry, looked up): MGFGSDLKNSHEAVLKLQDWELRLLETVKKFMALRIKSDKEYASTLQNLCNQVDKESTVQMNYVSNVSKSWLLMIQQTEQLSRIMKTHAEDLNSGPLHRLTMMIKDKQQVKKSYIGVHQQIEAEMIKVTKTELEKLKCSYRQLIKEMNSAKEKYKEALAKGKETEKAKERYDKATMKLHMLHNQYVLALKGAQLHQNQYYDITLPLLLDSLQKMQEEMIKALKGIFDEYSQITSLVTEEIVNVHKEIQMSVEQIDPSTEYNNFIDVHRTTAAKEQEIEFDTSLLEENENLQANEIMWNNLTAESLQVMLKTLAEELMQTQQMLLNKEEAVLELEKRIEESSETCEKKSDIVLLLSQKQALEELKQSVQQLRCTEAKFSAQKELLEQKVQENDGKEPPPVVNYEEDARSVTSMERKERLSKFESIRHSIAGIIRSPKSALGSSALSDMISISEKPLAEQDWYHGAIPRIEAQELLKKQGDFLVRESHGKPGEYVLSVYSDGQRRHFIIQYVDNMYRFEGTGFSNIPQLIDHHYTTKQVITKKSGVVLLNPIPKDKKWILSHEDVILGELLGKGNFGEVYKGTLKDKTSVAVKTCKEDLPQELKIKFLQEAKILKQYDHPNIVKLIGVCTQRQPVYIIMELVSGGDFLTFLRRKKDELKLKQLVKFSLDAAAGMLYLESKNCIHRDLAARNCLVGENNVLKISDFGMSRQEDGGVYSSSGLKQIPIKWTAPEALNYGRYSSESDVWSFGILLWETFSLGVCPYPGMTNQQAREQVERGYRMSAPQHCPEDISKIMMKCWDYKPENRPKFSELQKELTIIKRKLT

| SMILES | inhibition [1] [%] | inhibition [2] [%] | inhibition [3] [%] | inhibition [4] [%] | inhibition [5] [%] | inhibition [6] [%] | inhibition [7] [%] | inhibition [8] [%] | inhibition [9] [%] |
| --- | --- | --- | --- | --- | --- | --- | --- | --- | --- |
| CN1CCN(c2ccc(-c3cnc4c(c3)N(Cc3cc(F)ccc3F)CCN4)cn2)CC1 | < 50 | 86.4 | < 50 | < 50 | < 50 | < 50 | < 50 | < 50 | < 50 |
| CC(=O)N1CCN(c2cc(-c3cnc4c(c3)N(Cc3cc(Cl)ccc3C(F)(F)F)CCN4)ccn2)CC1 | < 50 | 88 | < 50 | < 50 | < 50 | < 50 | < 50 | < 50 | < 50 |
| CN1CCN(c2ccc(-c3cnc4c(c3)N(Cc3c(F)ccc(F)c3Cl)CCN4)cn2)CC1 | < 50 | 83 | < 50 | < 50 | < 50 | < 50 | < 50 | < 50 | < 50 |
| FC(F)(F)c1ccc(Cl)cc1CN1CCNc2ncc(-c3ccnc(N4CCNCC4)c3)cc21 | < 50 | 88 | 76 | < 50 | < 50 | < 50 | < 50 | < 50 | 97 |
| CN1CCN(c2ccc(-c3cnc4c(c3)N(Cc3cc(Cl)ccc3Cl)CCN4)cn2)CC1 | < 50 | 73 | < 50 | < 50 | < 50 | < 50 | < 50 | < 50 | < 50 |
| O=C(c1ccc(-c2cnc3c(c2)N(Cc2cc(Cl)ccc2C(F)(F)F)CCN3)cc1)N1CCC(N2CCCC2)CC1 | < 50 | 98.7 | < 50 |  | < 50 | 73.2 | < 50 | < 50 | < 50 |
| O=C(O)c1ccc(-c2cnc3c(c2)N(Cc2cc(Cl)ccc2C(F)(F)F)CCN3)cc1 | < 50 | < 50 | < 50 |  | < 50 |  | < 50 | < 50 | < 50 |
| CN1CCN(c2ccc(-c3cnc4c(c3)N(Cc3cc(Cl)ccc3C(F)(F)F)CCN4)cn2)CC1 | < 50 | 75 | < 50 | < 50 | < 50 | < 50 | < 50 | < 50 | < 50 |
| O=C(c1ccc(-c2cnc3c(c2)N(Cc2cc(Cl)ccc2C(F)(F)F)CCN3)cc1)N1CCCCC1 | < 50 | 79.3 | < 50 |  | < 50 |  | < 50 | < 50 | < 50 |
| COC1CCN(C(=O)c2ccc(-c3cnc4c(c3)N(Cc3cc(Cl)ccc3C(F)(F)F)CCN4)cc2)CC1 | < 50 | 93.2 | < 50 |  | < 50 |  | < 50 | < 50 | < 50 |
